Calls of active or inactive are those of the source. How the calls were made is not given here.

The source of these data is PubChem BioAssay AID588510 (Broad Institute, 2011).

The target in this test is Protein LANA1 (Human herpesvirus 8 type P (isolate GK18)) (UniProt Q9QR71). Description: LANA–nucleosome binding inhibitors, dose response, orthogonal assay, biochemical, ELISA, dry powder samples (AID 588510). The settings on record: GST-LANA 1-23 binding to nucleosomes, ELISA 450 nm; series mostly up to 50 µM. A digest of the protocol: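 Assay system: Plate-coated purified nucleosomes with GST-tagged LANA N-terminal peptide 1-23; Input: nucleosomes 1.5 µg per well; Buffer or medium: Milk-blocked nucleosome-coated wells; Also added: GST-LANA 1-23, 7.5 µg/mL; Dosing: pinned compound, dose series; Incubation: compound plus GST-LANA 90 min 4 °C, substrate 30 min RT; Detection: colorimetric ELISA, anti-GST and secondary antibodies, absorbance 450 nm.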
Chain of Protein LANA1 (Human herpesvirus 8 type P (isolate GK18)) (Q9QR71 whole entry, looked up): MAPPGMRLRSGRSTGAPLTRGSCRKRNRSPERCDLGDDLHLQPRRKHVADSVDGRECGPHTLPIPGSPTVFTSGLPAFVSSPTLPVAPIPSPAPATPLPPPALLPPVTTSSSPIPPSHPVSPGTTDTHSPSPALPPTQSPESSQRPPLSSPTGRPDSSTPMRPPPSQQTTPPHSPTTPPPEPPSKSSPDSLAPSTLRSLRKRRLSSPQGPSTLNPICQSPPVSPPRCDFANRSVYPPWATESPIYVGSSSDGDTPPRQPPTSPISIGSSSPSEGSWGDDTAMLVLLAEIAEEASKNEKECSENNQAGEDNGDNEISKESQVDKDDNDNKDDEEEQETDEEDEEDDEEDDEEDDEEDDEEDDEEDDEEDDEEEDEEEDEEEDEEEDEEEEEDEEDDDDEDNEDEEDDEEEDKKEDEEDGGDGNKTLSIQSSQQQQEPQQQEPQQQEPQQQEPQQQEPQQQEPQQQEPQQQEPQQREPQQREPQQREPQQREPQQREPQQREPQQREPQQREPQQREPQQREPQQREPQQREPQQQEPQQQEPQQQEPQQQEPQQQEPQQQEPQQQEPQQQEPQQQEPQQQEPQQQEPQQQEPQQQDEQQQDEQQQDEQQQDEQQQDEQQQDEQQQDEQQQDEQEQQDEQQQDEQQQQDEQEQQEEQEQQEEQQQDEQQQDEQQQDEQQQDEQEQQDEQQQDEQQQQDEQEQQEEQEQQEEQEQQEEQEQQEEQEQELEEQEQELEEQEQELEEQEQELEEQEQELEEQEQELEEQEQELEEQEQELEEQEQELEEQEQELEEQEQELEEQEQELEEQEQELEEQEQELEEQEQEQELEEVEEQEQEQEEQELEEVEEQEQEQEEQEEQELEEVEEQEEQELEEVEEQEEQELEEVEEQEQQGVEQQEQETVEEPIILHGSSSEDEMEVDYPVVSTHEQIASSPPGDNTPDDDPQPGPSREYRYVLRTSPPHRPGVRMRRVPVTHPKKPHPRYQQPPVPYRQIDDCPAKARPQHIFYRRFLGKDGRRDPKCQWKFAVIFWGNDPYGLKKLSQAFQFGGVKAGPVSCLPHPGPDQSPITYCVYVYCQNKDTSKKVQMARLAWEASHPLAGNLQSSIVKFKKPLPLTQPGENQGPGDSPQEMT
As for `CC(C)(C)C1(C)OC(=O)C(=Cc2ccc(OCC(=O)Nc3ccccc3)cc2)C(=O)O1` (stereo not drawn), the compound was called inactive.

With `COc1ccc2ccccc2c1C(O)c1nccn1C` (stereo not drawn), the compound was classed as inactive.

Regarding `CC(=O)Nc1ccc(-c2cn3ccsc3n2)cc1`, the compound was classed as inactive.

In the case of `Clc1ccc(-c2nnc3sc(-c4ccc(Br)o4)nn23)cc1`, the outcome was inactive.

In the case of `COc1ccc(C2C=C(c3ccc(Br)cc3)Nc3nc(NS(C)(=O)=O)nn32)cc1` (stereo not drawn), the outcome was inactive.

On to `O=C(CCCN1C(=O)c2cccc3cccc(c23)C1=O)N1CCN(c2ccccc2)CC1`, for which the compound was called inactive.

On to `CC1Cc2ccccc2N1C(=O)CSc1ncccn1` (stereo not drawn), for which the result was inactive.

As to `Cc1cccc(N2C(=O)c3cccc4c(N(C)CCO)ccc(c34)C2=O)c1`, the compound was classed as inactive.

As for `CC(=O)Nc1cccc(N)c1`, the compound was called inactive.

Turning to `Cc1cc(C)c2nc(C(F)(F)F)nc(NCCCN3CCCC3=O)c2c1`, the call was inactive.

In the case of `O=S(=O)(Nc1cc(Cl)ccc1N1CCOCC1)c1ccccc1Cl`, the outcome was inactive.

`Cc1ccc(Cl)cc1N1CCN(C(=O)C2CCN(S(C)(=O)=O)CC2)CC1`: the result was inactive.

As to `Cc1cc(C)cc(NS(=O)(=O)c2ccc3c(c2)C(C)(C)C(=O)N3C)c1`, the call was inactive.
